Assay results as given in ChEMBL document CHEMBL5236607, “Membrane-Active Cyclic Amphiphilic Peptides: Broad-Spectrum Antibacterial Activity Alone and in Combination with Antibiotics” (J Med Chem, 2022).
Active and inactive are the calls of the source. No cut-off for these calls is given here. Peptide text beside a SMILES is read from it.

Columns and labels:
[1] = tested on: Escherichia coli; assay: Synergistic antibacterial activity against Escherichia coli ATCC 25922 fractional inhibitory concentration index incubated for 24 hrs in presence of meropenem by checkerboard assay; assay type: functional
Procedure, shortened: (§1)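 Checkerboard assay. Inoculum from an LB overnight culture at 0.5 McFarland, diluted 1/150 in MH media. […] Incubated 37 °C for 24 h. FICI = MIC combination/MIC alone summed over both agents. Triplicate.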

[2] = tested on: Escherichia coli; assay: Synergistic antibacterial activity against Escherichia coli ATCC 25922 fractional inhibitory concentration incubated for 24 hrs in presence of Ciprofloxacin by checkerboard assay; assay type: functional
Procedure, shortened: (§2)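 Checkerboard assay in MH broth. Inoculum from an LB overnight culture set to 0.5 McFarland and diluted 1/150. […] Each agent was also titrated alone. Incubation 24 h at 37 °C. FIC = combination MIC/individual MIC; FICI = sum of the FICs. Triplicate.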

[3] = tested on: Escherichia coli; assay: Synergistic antibacterial activity against Escherichia coli ATCC 25922 fractional inhibitory concentration incubated for 24 hrs in presence of meropenem by checkerboard assay; assay type: functional; procedure, shortened: as §1
[4] = tested on: Escherichia coli; assay: Synergistic antibacterial activity against Escherichia coli ATCC 25922 incubated for 24 hrs in presence of meropenem by checkerboard assay; assay type: functional; procedure, shortened: as §2
[5] = tested on: Staphylococcus aureus; assay: Synergistic antibacterial activity against methicillin resistant Staphylococcus aureus ATCC BAA-1556 fractional inhibitory concentration incubated for 24 hrs in presence of Ciprofloxacin by checkerboard assay; assay type: functional; procedure, shortened: as §1
[6] = tested on: Escherichia coli; assay: Synergistic antibacterial activity against Escherichia coli ATCC 25922 fractional inhibitory concentration index incubated for 24 hrs in presence of Ciprofloxacin by checkerboard assay; assay type: functional; procedure, shortened: as §2
[7] = tested on: Cell membrane; assay: Membrano-lytic activity against methicillin resistant Staphylococcus aureus assessed as change in morphology at 4 times MIC after 1 hr by SEM analysis; assay type: subcellular
[8] = tested on: Staphylococcus aureus; assay: Induction of resistance development in Staphylococcus aureus ATCC 29213 assessed as increase in MIC by microtiter plate reader assay; assay type: functional, organism-based
Procedure, shortened: (§3)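 Serial passage resistance assay with 2-fold microdilution MICs in 96-well plates. Each passage takes the well with the highest concentration still permitting growth, adjusts it to 0.5 McFarland, and dilutes it to a final 5 × 10^5 CFU/mL for the next passage. Eighteen passages; MIC recorded at each. Triplicate.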

[9] = tested on: Staphylococcus aureus; assay: Bactericidal activity against methicillin resistant Staphylococcus aureus assessed as reduction in bacterial cells at 4 times MIC after 2 hrs by time kill assay; assay type: functional; set-up: scale not given: the % may be the effect or the level left
Procedure, shortened: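 Time-kill in Müller–Hinton media. […] Aliquots taken at 0–24 h, serially diluted and plated on MH agar. CFU counted after 24 h at 37 °C. Two independent experiments in triplicate.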

[10] = Membrano-lytic effect in bacterial inner membrane mimic DOPC/DOPG (7:3) large unilamellar vesicles assessed as calcein leakage at 50 ug/ml measured after 90 mins by multimode microplate reader assay; assay type: cell membranes; details: dose 50.0 µg/ml
Procedure, shortened: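 Calcein (70 mM) loaded into extruded 100 nm LUVs: DOPC:DOPG 7:3 (w/w) as the bacterial mimic, DOPC/cholesterol 10:1 (w/w) as the mammalian mimic. Free dye removed by gel filtration. Liposomes at 40 μM final lipid in PBS mixed 1:1 with peptide (5–50 μg/mL). Fluorescence (ex 490/em 520 nm) read every 10 min for 100 min; Triton X-100 defines 100% release. Triplicate.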

[11] = tested on: Cell membrane; assay: Membrano-lytic activity against Escherichia coli assessed as loss of membrane fluidity at 4 times MIC after 1 hr by SEM analysis; assay type: subcellular
Procedure, shortened: (§4)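 E. coli ATCC BAA-2452 from overnight culture, suspended at 10^7 CFU/mL in 10 mM PBS pH 7.4. […] Fixed in 4% glutaraldehyde in cacodylate buffer pH 7.4 for 3 h at 4 °C, ethanol-dehydrated, HMDS-dried, Au/Pd-coated, then imaged by FE-SEM.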

[12] = tested on: Escherichia coli; assay: Induction of resistance development in Escherichia coli ATCC 25922 assessed as increase in MIC by microtiter plate reader assay; assay type: functional, organism-based
[13] = tested on: Staphylococcus aureus; assay: Induction of resistance development in methicillin resistant Staphylococcus aureus ATCC BAA-1556 assessed as increase in MIC by microtiter plate reader assay; assay type: functional, organism-based; procedure, shortened: as §3
[14] = tested on: Klebsiella pneumoniae; assay: Synergistic antibacterial activity against Klebsiella pneumoniae ATCC BAA-1705 fractional inhibitory concentration index incubated for 24 hrs in presence of meropenem by checkerboard assay; assay type: functional; procedure, shortened: as §2
[15] = tested on: Staphylococcus aureus; assay: Synergistic antibacterial activity against methicillin resistant Staphylococcus aureus ATCC BAA-1556 assessed as fractional inhibitory concentration index incubated for 24 hrs in presence of tobramycin by checkerboard assay; assay type: functional; procedure, shortened: as §1
[16] = tested on: Escherichia coli; assay: Induction of resistance development in Escherichia coli ATCC BAA-2452 assessed as increase in MIC by microtiter plate reader assay; assay type: functional, organism-based; procedure, shortened: as §3
[17] = tested on: Staphylococcus aureus; assay: Synergistic antibacterial activity against methicillin resistant Staphylococcus aureus ATCC BAA-1556 incubated for 24 hrs in presence of levofloxacin by checkerboard assay; assay type: functional; procedure, shortened: as §1
[18] = tested on: Staphylococcus aureus; assay: Bactericidal activity against methicillin resistant Staphylococcus aureus assessed as reduction in bacterial cells at MIC after […] by time kill assay; assay type: functional; set-up: scale not given: the % may be the effect or the level left
[19] = tested on: Escherichia coli; assay: Bactericidal activity against Escherichia coli assessed as reduction in bacterial cells at 4 times MIC after 2 hrs by time kill assay; assay type: functional; set-up: scale not given: the % may be the effect or the level left
Procedure, shortened: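 Samples taken at time points from 0 to 24 h, serially diluted and plated on MH agar. CFU counted after 24 h at 37 °C. Untreated culture served as control. Two independent experiments in triplicate.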

[20] = tested on: Cell membrane; assay: Membrano-lytic activity against Escherichia coli assessed as change in morphology at 4 times MIC after 1 hr by SEM analysis; assay type: subcellular; procedure, shortened: as §4
[21] = tested on: Cell membrane; assay: Membrano-lytic activity against Escherichia coli assessed as membrane atrophy at 4 times MIC after 1 hr by SEM analysis; assay type: subcellular; procedure, shortened: as §4
[22] = tested on: Staphylococcus aureus; assay: Synergistic antibacterial activity against methicillin resistant Staphylococcus aureus ATCC BAA-1556 assessed as fractional inhibitory concentration incubated for 24 hrs in presence of tobramycin by checkerboard assay; assay type: functional; procedure, shortened: as §1
[23] = tested on: Pseudomonas aeruginosa; assay: Synergistic antibacterial activity against Pseudomonas aeruginosa ATCC […] fractional inhibitory concentration index incubated for 24 hrs in presence of polymyxin B by checkerboard assay; assay type: functional
[24] = tested on: Klebsiella pneumoniae; assay: Antibacterial activity against carbapenem resistant Klebsiella pneumoniae ATCC BAA 1705 after 24 hrs by microbroth dilution method; assay type: functional
[25] = tested on: Staphylococcus aureus; assay: Synergistic antibacterial activity against methicillin resistant Staphylococcus aureus ATCC BAA-1556 fractional inhibitory concentration index incubated for 24 hrs in presence of levofloxacin by checkerboard assay; assay type: functional; procedure, shortened: as §1
[26] = tested on: Escherichia coli; assay: Synergistic antibacterial activity against Escherichia coli ATCC 25922 assessed as fractional inhibitory concentration index incubated for 24 hrs in presence of tobramycin by checkerboard assay; assay type: functional; procedure, shortened: as §2
[27] = tested on: Cell membrane; assay: Membrano-lytic activity against methicillin resistant Staphylococcus aureus assessed as loss of membrane fluidity at 4 times MIC after 1 hr by SEM analysis; assay type: subcellular
[28] = tested on: Pseudomonas aeruginosa; assay: Synergistic antibacterial activity against Pseudomonas aeruginosa ATCC […] assessed as fractional inhibitory concentration index incubated for 24 hrs in presence of tobramycin by checkerboard assay; assay type: functional
[29] = tested on: Klebsiella pneumoniae; assay: Synergistic antibacterial activity against Klebsiella pneumoniae ATCC BAA-1705 fractional inhibitory concentration incubated for 24 hrs in presence of meropenem by checkerboard assay; assay type: functional; procedure, shortened: as §2
[30] = tested on: Pseudomonas aeruginosa; assay: Synergistic antibacterial activity against Pseudomonas aeruginosa ATCC […] fractional inhibitory concentration incubated for 24 hrs in presence of polymyxin B by checkerboard assay; assay type: functional

N=C(N)NCCC[C@@H]1NC(=O)[C@H](CCCNC(=N)N)NC(=O)[C@H](CCCNC(=N)N)NC(=O)[C@H](CCCNC(=N)N)NC(=O)[C@H](Cc2c[nH]c3ccccc23)NC(=O)[C@H](Cc2c[nH]c3ccccc23)NC(=O)[C@H](Cc2c[nH]c3ccccc23)NC(=O)[C@H](Cc2c[nH]c3ccccc23)NC(=O)[C@H](CCCNC(=N)N)NC(=O)[C@H](CCCNC(=N)N)NC1=O (cyclo(RRRRRRWWWW))
fractional inhibitory concentration index (FICI) [1]: 0.375 | FIC [2]: 0.125 | FIC [3]: 0.125 | MIC [4]: 0.125 µg/mL | FIC [5]: 0.25 | fractional inhibitory concentration index (FICI) [6]: 0.375

N=C(N)NCCC[C@@H]1NC(=O)[C@H](CCCNC(=N)N)NC(=O)[C@H](CCCNC(=N)N)NC(=O)[C@H](Cc2c[nH]c3ccccc23)NC(=O)[C@H](Cc2c[nH]c3ccccc23)NC(=O)[C@H](Cc2c[nH]c3ccccc23)NC(=O)[C@H](Cc2c[nH]c3ccccc23)NC(=O)[C@H](CCCNC(=N)N)NC(=O)[C@H](CCCNC(=N)N)NC1=O
Activity [7]: Active | Activity [8]: inactive | Activity [9]: 100% | Activity [10]: 100% | Activity [11]: Active | Activity [12]: inactive | Activity [13]: inactive | fractional inhibitory concentration index (FICI) [14]: 0.5 | fractional inhibitory concentration index (FICI) [15]: 0.5 | Activity [16]: inactive | MIC [17]: 1 µg/mL | Activity [18]: 100% | Activity [19]: 100% | Activity [20]: Active | Activity [21]: Active | FIC [22]: 0.25 | fractional inhibitory concentration index (FICI) [23]: 0.375 | MIC [24]: > 64 µg/mL | fractional inhibitory concentration index (FICI) [25]: 0.5 | fractional inhibitory concentration index (FICI) [26]: 0.5 | Activity [27]: Active | fractional inhibitory concentration index (FICI) [28]: 0.5 | FIC [29]: 0.25 | FIC [30]: 0.125
